Reference: ChEMBL document CHEMBL1123678, “Octahydropyrazino[2',3':3,4]pyrido[1,2-a]indoles. A new class of potent antihypertensive agents” (1987)

Tests used:
Rattus norvegicus [1] = test: Antihypertensive activity was determined in cannulated spontaneously hypertensive rats(SHR) and maximum decrease of mean arterial blood pressure (MABP) at 10 mg/kg oral dose; assay type: functional, Artery
Summary of the method: (§1)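 Cannulated SHR given compound by gastric gavage in 0.5% methylcellulose (5 mL/kg), doses 0.1–50 mg/kg, 4–8 animals per dose, after 1-h equilibration. MABP recorded for 4 h; maximal % decrease reported with time to peak effect. Significance by two-way analysis of variance.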

Rattus norvegicus [2] = test: Antihypertensive activity was determined in cannulated spontaneously hypertensive rats(SHR) and maximum decrease of mean arterial blood pressure (MABP) at 1 mg/kg oral dose; assay type: functional, Artery; summary of the method: as §1
Rattus norvegicus [3] = test: Antihypertensive activity was determined in cannulated spontaneously hypertensive rats(SHR) and maximum decrease of mean arterial blood pressure (MABP) at 5 mg/kg oral dose; assay type: functional, Artery; summary of the method: as §1
Rattus norvegicus [4] = test: Vasopressor responses to epinephrine as a measure of the alpha-1-adrenoceptor blocking activity at 1 mg/kg administered orally was reported to be reveresed; assay type: functional, organism-based; design: dose 1 mg/kg
Rattus norvegicus [5] = test: Antihypertensive activity was determined in cannulated spontaneously hypertensive rats(SHR) and marked bradycardia was reported at a dose of 10 mg/kg; assay type: functional, organism-based; design: dose 10 mg/kg
Rattus norvegicus [6] = test: Antihypertensive activity was determined in cannulated spontaneously hypertensive rats(SHR) and marked bradycardia was reported at a dose of 5 mg/kg; assay type: functional, organism-based; design: dose 5 mg/kg
Rattus norvegicus [7] = test: Vasopressor responses to epinephrine as a measure of the alpha-1-adrenoceptor blocking activity at 5 mg/kg administered orally was reported to be reveresed; assay type: functional, organism-based; design: dose 5 mg/kg
Rattus norvegicus [8] = test: Vasopressor responses to epinephrine as a measure of the alpha-1-adrenoceptor blocking activity at 10 mg/kg administered orally was reported to be reveresed; assay type: functional, organism-based; design: dose 10 mg/kg
Rattus norvegicus [9] = test: Antihypertensive activity was determined in cannulated spontaneously hypertensive rats(SHR) and maximum decrease of mean arterial blood pressure (MABP) at 50 mg/kg oral dose; assay type: functional, Artery; summary of the method: as §1
Rattus norvegicus [10] = test: Antagonism of vasopressor responses to epinephrine as a measure of the alpha-1-adrenoceptor blocking activity at 50 mg/kg administered orally was reported to be reversed; assay type: functional, organism-based; design: dose 50 mg/kg

Compound | Decrease in MABP (Rattus norvegicus [1]) | Decrease in MABP (Rattus norvegicus [2]) | Decrease in MABP (Rattus norvegicus [3]) | Activity (Rattus norvegicus [4]) | HR (Rattus norvegicus [5]) | HR (Rattus norvegicus [6]) | Activity (Rattus norvegicus [7]) | Activity (Rattus norvegicus [8]) | Decrease in MABP (Rattus norvegicus [9]) | Activity (Rattus norvegicus [10])
CCN1CCN(CC)[C@H]2c3c(C)c4ccccc4n3CC[C@@H]21.Cl.Cl | 32% | 14% | 28% | Vasopressor response reveresed | Heart rate response was reported to be reduce by 10-25% after 4 hr at a dose of 25 mg/kg | Heart rate response was reported to be reduce by 10-25% after 4 hr at a dose of 25 mg/kg | Vasopressor response reveresed | Vasopressor response reveresed | – | –
CCN1CCN(CCOc2ccccc2)C2CCn3c(c(C)c4ccccc43)C21.Cl.Cl (stereo not given) | – | – | – | – | – | – | – | – | 22% | Antagonism reversed
